The structures appear in SMILES notation.

The first test has as its system HL-60. As to the kind of experiment: Inhibition of Ca2+-induced mitochondrial permeability transition in human HL60 cells at 50 uM after 40 mins relative to control. The test is classed as functional. The settings on record: HL-60, 40 min. A digest of the protocol:
(§1)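 Mitochondria were isolated from human leukaemia HL-60 cells, which were grown in RPMI1640 with 5% heat-inactivated FBS and penicillin/streptomycin at 37 °C under 5% CO2. Swelling was then triggered with 250 µM CaCl2 (final) and followed as the change in OD540 at 30 °C. Inhibition % at 40 min was scaled between no-CaCl2 (100%) and CaCl2-only (0%) controls.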
The compound `Nc1ccc(CN2C(=O)CN(NC(=O)c3ccc(-c4cc(Cl)cc(Cl)c4)o3)C2=O)cc1` yielded an inhibition at 50 µM of 46%.
Same read-out and setting: the figure for `O=C(NN1CC(=O)N(Cc2ccncc2)C1=O)c1ccc(-c2cc(Cl)cc(Cl)c2)o1` is 8.7%; for `Nc1cccc(CN2C(=O)CN(NC(=O)c3ccc(-c4ccc(Cl)cc4)o3)C2=O)c1` it is 20%.
For the compound `O=C(NN1CC(=O)N(Cc2cccnc2)C1=O)c1ccc(-c2cc(Cl)cc(Cl)c2)o1`, at 50 µM the inhibition was 71%.
In turn, `Nc1cccc(CN2C(=O)CN(NC(=O)c3ccc(-c4cc(Cl)cc(Cl)c4)o3)C2=O)c1` showed an inhibition at 50 µM of 48%.
On the same count and under the same terms, the figure for `Nc1cccc(CN2C(=O)CN(NC(=O)c3ccc(-c4ccccc4)o3)C2=O)c1` is 19%; for `Nc1cccc(CN2C(=O)CN(NC(=O)c3ccc(-c4cccc(Br)c4)o3)C2=O)c1` it is 11%.

The subject of the next test is HL-60. As to the kind of experiment: Inhibition of Ca2+-induced mitochondrial permeability transition in human HL60 cells at 25 uM after 40 mins relative to control. The class given is functional. The settings on record: HL-60, 40 min. A digest of the protocol:
as §1
`CN1C(=O)CN(/N=C/c2ccc(-c3cccc(Cl)c3)o2)C1=O` had an inhibition at 25 µM of 6%.
Same read-out and setting: the figure for `CN1C(=O)CN(NC(=O)c2ccc(-c3cc(Cl)cc(Cl)c3)o2)C1=O` is 8.5%; for `Nc1cccc(CN2C(=O)CN(NC(=O)c3ccc(-c4cccc(Cl)c4)o3)C2=O)c1` it is 16%; for `Nc1cccc(CN2C(=O)CN(NC(=O)c3ccc(-c4cccc(C(F)(F)F)c4)o3)C2=O)c1` it is 6.5%.
`Nc1cccc(CN2C(=O)CN(NC(=O)c3ccc(-c4cc(Cl)cc(Cl)c4)o3)C2=O)c1` returned an inhibition at 25 µM of 35%.
With `CN1C(=O)CN(NC(=O)c2ccc(-c3cccc(Cl)c3)o2)C1=O`, the inhibition at 25 µM came to 2%.
With `O=C1CN(/N=C/c2ccc(-c3ccc([N+](=O)[O-])cc3)o2)C(=O)N1` [DANTROLENE SODIUM], 25 µM produced 13% inhibition.
Still for that read-out and setting: the figure for `CN1C(=O)CN(/N=C/c2ccc(-c3cc(Cl)cc(Cl)c3)o2)C1=O` is 23%; for `Nc1cccc(CN2C(=O)CN(/N=C/c3ccc(-c4cccc(Cl)c4)o3)C2=O)c1` it is 14%; for `Nc1cccc(CN2C(=O)CN(/N=C/c3ccc(-c4cc(Cl)cc(Cl)c4)o3)C2=O)c1` it is 14%.

The inhibition is how much of the control response was suppressed. The low end stands for a response near the control, the high end for a response far below the control.

(Values after ChEMBL document CHEMBL2158002, “Small-molecular inhibitors of Ca²⁺-induced mitochondrial permeability transition (MPT) derived from muscle relaxant dantrolene” (2012).)
